Data set [1] in a line: Inhibition of HCV isolate HC-J4 NS5B deltaC21 polymerase. Set-up: species or system Hepatitis C virus isolate HC-J4. The gist of the method:
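Inhibitor was preincubated 5 min, then 250 nM 5′-biotin-rU₁₂ primer, poly-rA template, UTP and ³H-UTP were added (5% DMSO). After 2 h, SPA beads/EDTA stop, then CsCl for 1 h, then scintillation count. IC50 by 4-parameter logistic fit.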

Data set [2] can be described thus: Cytotoxicity against human HuH7 cells. The data set is classed as cell-based, Huh-7. The gist of the method:
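Huh-7 cells stably carrying luc/neo ET replicon, grown in DMEM with 10% fetal calf serum, seeded at 5 × 10³ cells/well. DMSO serial dilutions were added ~24 h after plating (final DMSO 1%), with exposure for 46–50 h. Luminescence vs log concentration was fitted to a 4-parameter logistic to give EC50 and CC50.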

The next data set relates to Hepatitis C virus. The data set is described as follows: Antiviral activity against HCV 1b infected in human Huh7 cells after 46-50 hrs by luc/neo ET replicon assay. As to conditions: genotype 1b, Huh-7, 46-50 h.

Molecules are shown by their SMILES.

A word on the IC50: it is the concentration at which inhibition is half-maximal. Higher therefore signals lower potency. A word on the CC50: it is the concentration giving 50% cytotoxicity. As usually defined, the EC50 is the concentration that produces a half-maximal response. Read a high EC50 as a need for much substance. In the case of `CC(C)CCC1(C)C(=O)C(C2=NS(=O)(=O)c3cc(NS(C)(=O)=O)ccc3N2)=C(O)c2cncn21` (centres undefined), the IC50 in data set [1] is < 5 nM. Moreover, the CC50 in data set [2] is > 100000 nM. The molecule also gave a half-maximal effective concentration (EC50) with Hepatitis C virus of 6600 nM.
The like results for `CC(C)CC[C@]1(C)C(=O)C(C2=NS(=O)(=O)c3cc(NS(C)(=O)=O)ccc3N2)=C(O)c2cccn21` were, in that order, 150 nM, 170000 nM and 4900 nM.
On to `CC(C)CCC1(C)C(=O)C(C2=NS(=O)(=O)c3cc(NS(C)(=O)=O)ccc3N2)=C(O)c2ccnn21` (centres undefined), for which the concentration for half-maximal inhibition (IC50) in data set [1] is < 5 nM. Besides, in data set [2], the CC50 was > 100000 nM. Besides, the EC50 in the data set with Hepatitis C virus came out at 1100 nM.
Take `CS(=O)(=O)Nc1ccc2c(c1)S(=O)(=O)N=C(c1c(O)n3nccc3n(Cc3ccc(F)cc3)c1=O)N2`: in data set [1], the half-inhibitory concentration (IC50) is < 5 nM. Also, the 50% cytotoxic concentration (CC50) in data set [2] was > 100000 nM. Also, in the data set with Hepatitis C virus, the midpoint of the response, the EC50, lay at 12000 nM.
With `Cc1cc2n(CCC(C)C)c(=O)c(C3=NS(=O)(=O)c4cc(NS(C)(=O)=O)ccc4N3)c(O)n2n1`, in data set [1], the IC50 is < 5 nM. In addition, the cytotoxic concentration (CC50) in data set [2] was > 100000 nM. In addition, the EC50 in the data set on Hepatitis C virus was determined as 1700 nM.
As for `CC(C)CCn1c(=O)c(C2=NS(=O)(=O)c3cc(NS(C)(=O)=O)ccc3N2)c(O)n2nc(C3CC3)cc12`, it took 9 nM to reach half-maximal inhibition in data set [1] (IC50). The cytotoxic concentration (CC50) in data set [2] was > 100000 nM. The EC50 in the data set with Hepatitis C virus was > 20000 nM.
The like results for `CC(C)CCC1(C)C(=O)C(C2=NS(=O)(=O)c3cc(NS(C)(=O)=O)ccc3N2)=C(O)c2cccn21` (centres undefined) were, in that order, < 5 nM, > 100000 nM and 230 nM.
As to `CC(C)CCn1c(=O)c(C2=NS(=O)(=O)c3cc(NS(C)(=O)=O)ccc3N2)c(O)n2ncnc12`, the IC50 in data set [1] was < 5 nM. For the same molecule, the CC50 in data set [2] was > 100000 nM. The same molecule returned an EC50 with Hepatitis C virus of 6700 nM.
For `CC(C)CCn1c(=O)c(C2=NS(=O)(=O)c3cc(NS(C)(=O)=O)ccc3N2)c(O)n2ccnc12`, in data set [1], the IC50 is < 5 nM. Further, the cytotoxic concentration (CC50) in data set [2] was > 1000 nM. In the data set with Hepatitis C virus, the half-maximal effective concentration (EC50) stood at 550 nM.
On to `CS(=O)(=O)Nc1ccc2c(c1)S(=O)(=O)N=C(c1c(O)n3nccc3n(CCc3ccc(F)cc3)c1=O)N2`, for which half-maximal inhibition in data set [1] (IC50) was put at 18 nM. Besides, the 50% cytotoxic concentration (CC50) in data set [2] is > 100000 nM. In addition, the EC50 with Hepatitis C virus was > 100000 nM.
Consider `CS(=O)(=O)Nc1ccc2c(c1)S(=O)(=O)N=C(c1c(O)n3nccc3n(Cc3ccccc3)c1=O)N2`, for which the half-inhibitory concentration (IC50) in data set [1] is < 5 nM. The 50% cytotoxic concentration (CC50) in data set [2] was > 100000 nM. In the data set with Hepatitis C virus, the half-maximal effective concentration (EC50) was found to be 4000 nM.
The like results for `CC(C)CC[C@@]1(C)C(=O)C(C2=NS(=O)(=O)c3cc(NS(C)(=O)=O)ccc3N2)=C(O)c2cccn21` were, in that order, < 5 nM, 19500 nM and 150 nM.
Consider `CC(C)CCn1c(=O)c(C2=NS(=O)(=O)c3cc(NS(C)(=O)=O)ccc3N2)c(O)n2nccc12`, for which the IC50 in data set [1] is < 5 nM. The cytotoxic concentration (CC50) in data set [2] is > 100000 nM. This molecule gave an EC50 in the data set on Hepatitis C virus of 550 nM.

The record behind these values is ChEMBL document CHEMBL1153628, “HCV NS5B polymerase inhibitors 2: Synthesis and in vitro activity of (1,1-dioxo-2H-[1,2,4]benzothiadiazin-3-yl) azolo[1,5-a]pyridine and azolo[1,5-a]pyrimidine derivatives” (Bioorg Med Chem Lett, 2009).
